Compounds with a hit are over-represented: about 5.1% of the library has one in this group of screens.
RORA act: activates the human nuclear receptor RORA | activation, % at 10 µM | 65,000 tested, 1.5% active | CHO-K1 Gal4-RORA LBD luciferase reporter, luminescence; percent increase over mock-subtracted basal signal;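 active = activation above the mean of all tested compounds plus 3 SD, cut at about 49% in these data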;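 note: 0% = DMSO-treated RORA cells and 100% = added signal equal to DMSO minus mock-transfected cells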
ERa SRC1 inh: ER-alpha (human) coactivator binding inhibition. 86,000 tested, 1.7% active. TR-FRET ER-alpha LBD / SRC-1 peptide, estradiol-bound. P03372. inhibition, % at 25.6 µM. AID 629; in the data active = inhibition above about 50%;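 note: 0% = receptor plus peptide control and 100% = peptide only without receptor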
ERa SRC1 pot: ER-alpha (human) coactivator binding potentiation; 86,000 tested, 1.3% active; TR-FRET ERalpha-LBD/SRC-Cy5 coactivator binding, 2 h; 100 = basal binding, no effect; AID 639; coactivator binding (% of control), % at 25.6 µM; P03372; in the data active = activity above about 200%;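 note: binding measured in presence of low estradiol as agonist stimulus; 0% = peptide alone without receptor and 100% = receptor with peptide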
SF1 activator: activates the human nuclear receptor SF-1; Q13285; CHO-K1 Gal4-SF-1 LBD luciferase reporter; % increase over DMSO SF-1-specific signal; activation, % at 10 µM; 65,000 tested, 1.9% active;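 active = activation above the mean activation of all tested compounds plus 3 SD, cut at about 50% in these data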
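Assay system: CHO-K1 cells co-transfected with Gal4 DBD–human SF-1 LBD, 5xGal4 luciferase reporter / Input: 4,000 cells per well / Incubation: 20 h compound exposure at 37 °C after 1 h cell settling / Detection: SteadyLite luciferase luminescence / Control set: DMSO negative control and −SF1 background wells / Replication: one test per compound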
BAP1 inh: blocks human BAP1 ubiquitin-AMC hydrolysis; AID 436; 72,000 tested, 0.48% active; calls only at 20 µM; recombinant BAP1, Ub-AMC hydrolysis fluorescence kinetic; hits give low values; Q92560;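 active = activity remaining at or below 50% of control, provided the compound also passes the data quality filters; inactive = the rest, including low values that fail the filters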;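 note: 100% = DMSO wells rate and 0% = substrate alone blank rate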
ERb coact inh: ER-beta (human) coactivator binding inhibition. TR-FRET ER-beta LBD / SRC1-Cy5 peptide binding; receptor agonist-loaded with 1 µM estradiol. inhibition, % at 25.6 µM. 86,000 tested, 1.3% active;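 active = compounds whose percent inhibition of the receptor-coactivator binding signal exceeds about 50% in the single-dose screen, limit read from the data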;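 note: 0% = receptor plus peptide wells without compound and 100% = peptide-only wells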
Target sequence (Q92731 whole entry, looked up, the tested form may be a part): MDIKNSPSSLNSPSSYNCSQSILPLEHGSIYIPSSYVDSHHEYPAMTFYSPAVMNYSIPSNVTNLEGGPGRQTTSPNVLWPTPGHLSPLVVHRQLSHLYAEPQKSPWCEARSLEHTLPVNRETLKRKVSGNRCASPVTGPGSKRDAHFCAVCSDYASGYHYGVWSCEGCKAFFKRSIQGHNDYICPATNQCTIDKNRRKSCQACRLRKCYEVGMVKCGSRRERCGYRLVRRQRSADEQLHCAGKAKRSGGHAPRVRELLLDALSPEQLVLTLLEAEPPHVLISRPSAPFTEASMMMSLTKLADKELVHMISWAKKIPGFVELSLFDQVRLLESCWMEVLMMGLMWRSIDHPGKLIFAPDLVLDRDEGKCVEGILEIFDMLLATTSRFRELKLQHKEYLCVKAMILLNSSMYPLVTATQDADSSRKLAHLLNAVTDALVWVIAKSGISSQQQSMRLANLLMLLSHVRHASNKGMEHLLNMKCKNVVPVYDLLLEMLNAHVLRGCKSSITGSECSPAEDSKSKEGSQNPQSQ
* marks the source's active call; other numbers are inactive results; i = inactive; . = no result given; + = active, no number; [ ] = remark or other dose.

SMILES	RORA act	ERa SRC1 inh	ERa SRC1 pot	SF1 activator	BAP1 inh	ERb coact inh
CCc1nc(Nc2ccc(N3CCN(C(C)=O)CC3)cc2)c2oc3ccccc3c2n1	12.5	32.7	54.0	53.4*	i	60.6*[fluorescence artefact?]
Cc1ccc(NC(=O)Cc2nnc(SCC(=O)c3ccc(Br)cc3)n2C)cc1	.	3.8	200.8*[fluorescence artefact?]	.	.	18.7
CC1(C)Cc2c(c(-c3ccco3)[nH]c(=O)c2C#N)CS1	-12.6	-12.3	111.9	-6.0	i	62.0*[fluorescence artefact?]
CCN(CC)C1=CC(=O)OC12CCCCC2	-22.4	-37.0	72.5	3.8	i	61.5*
COc1cc2ccccc2cc1C(=O)Nc1ccc(N2CCN(C)CC2)cc1	59.1*	16.5	93.1	36.2	i	24.4
COC(=O)CC(=O)CSc1nc2c(cc1C#N)CCCCC2	39.5	-4.0	107.3	78.0*	i	2.0
COc1ccc(C(=O)Oc2ccc(Cl)c3cccnc23)cc1OC	.	.	.	.	i	.
COc1cccc2cc(-c3nc4ccccc4[nH]3)c(=Nc3cccc(C#N)c3)oc12	.	.	.	.	i	.
O=C(Nc1ccccc1N1CCOCC1)c1ccc2c(c1)C(=O)N(Cc1ccncc1)C2=O	16.4	63.1*[fluorescence artefact?]	15.1	2.2	i	38.6
Cc1ccccc1NC(=O)C(c1ccc([N+](=O)[O-])cc1)N1CCOCC1 (configuration not stated)	.	.	.	.	i	.
CCOc1cc(C2Nc3cc(C)c(C)cc3NC3=C2C(=O)CC(C)(C)C3)cc(Br)c1OC (configuration not stated)	.	.	.	.	i	.
Cc1ccc(C(=O)C[n+]2ccc3ccccc3c2)cc1[N+](=O)[O-]	.	.	.	.	i	.
Cc1cc(N)c(-n2cc3c(=O)n(C)c(=O)n(C)c3c2)cc1C	54.0*	2.9	96.7	30.5	i	-3.0
CCOC(=O)C1C(=O)CC(C)(O)C(C(=O)OCC)C1c1cccc([N+](=O)[O-])c1 (configuration not stated)	.	.	.	.	i	.
O=C(Oc1ccc(-c2cnc3ccccc3n2)cc1)c1ccc(Br)cc1	.	.	.	.	i	.
Cc1cc2nn(-c3ccccc3)nc2cc1NC(=O)COc1ccccc1	.	.	.	.	i	.
CN(C)c1ccc(NC(=O)Cn2cc3c(n2)CCCC3)cc1	45.1	85.3*[fluorescence artefact?]	16.1	15.6	i	95.0*[fluorescence artefact?]
CCOC(=O)c1nn(-c2ccc3c(c2)CCN3C(C)=O)cc1O	58.3*	-6.1	114.7	64.8*	.	3.3
CC(=O)c1sc(N2C(=O)c3oc4ccccc4c(=O)c3C2c2ccc(C)o2)nc1C (configuration not stated)	-0.1	64.0*	81.9	21.6	i	16.2
Cc1noc(NS(=O)(=O)c2ccc(NC(=O)c3cnc4scc(C)n4c3=O)cc2)c1C	0.5	-3.8	88.2	6.2	i	0.1
Nc1nonc1-c1noc(CCCN2C(=O)c3ccccc3C2=O)n1	39.8	7.3	126.6	49.5*	i	5.0
Cc1c(NC(=O)Cc2ccccc2)cccc1-c1nc2ncccc2o1	.	.	.	.	i	.
N#Cc1c(N)nc(SCc2ccncc2)c(C#N)c1-c1cccs1	11.6	-0.8	266.9*[fluorescence artefact?]	-0.8	.	-5.5
CCOc1ccc2c(c1)sc(=NC(=O)c1ccc(S(=O)(=O)N3CC(C)CC(C)C3)cc1)n2C (configuration not stated)	.	.	.	.	i	.
COc1ccccc1-n1cnnc1SCC(=O)c1cc(C)n(Cc2cccs2)c1C	11.4	6.5	106.5	19.2	i	-0.3
SMILES	RORA act	ERa SRC1 inh	ERa SRC1 pot	SF1 activator	BAP1 inh	ERb coact inh
Cc1c(C(=O)N2CCN(c3ccccn3)CC2)sc2ncnc(N3CCN(c4ccccc4)CC3)c12	15.3	1.9	207.1*[fluorescence artefact?]	28.2	i	17.0
O=C(Nc1nc2ccccc2s1)C(=O)Nc1nc2ccccc2s1	.	.	.	.	i	.
O=C1Nc2ccccc2SC(c2ccccc2)C1O (configuration not stated)	-16.8	95.2*	14.8	16.8	.	87.9*
COc1ccc(NC(=O)Nc2cccc(C)n2)cc1	28.2	3.5	128.0	64.1*	i	-2.9
CN1CCN(c2ccc(NC(=O)COc3ccccc3Cl)cc2)CC1	-19.6	56.6*[fluorescence artefact?]	27.6	-14.7	i	71.8*[fluorescence artefact?]
CCc1ccc(NC(=O)c2cnc3n(c2=O)CCS3)cc1	39.9	0.8	94.7	49.5*	i	0.0
COc1ccccc1Nc1nc2ccccc2[nH]1	5.9	-1.1	122.6	65.5*	i	-2.0
CC(=O)OCCN1C(=O)c2cccc([N+](=O)[O-])c2C1=O	.	.	.	.	i	.
CCn1cc(C(=O)Nc2cccc(C(=O)OC)c2)c(=O)c2ccc(C)nc21	-10.8	-5.2	154.0	11.5	i	-3.3
CCOC(=O)c1sc(NC(=O)c2cncc(Br)c2)nc1C	.	-18.0	100.3	.	.	-11.4
COc1ccc(-c2nnc(SC(C)C(=O)Nc3ccc4c(c3)OCCO4)o2)cc1 (configuration not stated)	25.3	-3.7	106.2	49.6*	i	2.3
Cc1ccc(NC(=O)c2ccc(-c3nn(C)c(=O)c4ccccc34)cc2)cc1	.	36.1	138.3	.	.	17.0
O=C(COc1cccc(C(F)(F)F)c1)Nc1ncc(Cc2cccc(C(F)(F)F)c2)s1	.	.	.	.	i	.
COc1ccc(-c2ccc(-c3nnn(CC(C)=O)n3)cc2)cc1	38.1	15.8	107.2	89.6*	i	12.8
Cc1cc2nc(C)n(CCCNC(=O)Nc3cccc4ccccc34)c2cc1C	.	50.7*[fluorescence artefact?]	96.4	.	.	32.9
CCOc1cc(-c2nc3ccccn3c2N=Cc2cc([N+](=O)[O-])ccc2Cl)ccc1O	.	.	.	.	i	.
CCOC(=O)c1sc(NC(=O)C2CC2)cc1C	7.8	-7.5	118.0	4.2	i	-8.8
FC(F)(F)c1cc(-c2ccccc2)nc(N2CCOCC2)n1	.	-8.3	88.9	.	.	-9.5
Cc1ccc(OCC(=O)Nc2ccc(N3CCCC3)cc2)cc1C	-3.3	98.7*[fluorescence artefact?]	-2.1	-19.1	i	81.6*[fluorescence artefact?]
OCCn1c(-c2ccc3c(c2)OCO3)csc1=Nc1ccccc1	45.8	-0.7	81.0	50.6*	i	3.2
COc1ccc(-c2cn3c(C)c(C(=O)Nc4ccncc4)sc3n2)cc1	11.0	-3.0	345.4*	-18.1	i	-2.4
CCN(CC)c1ccc(C(=O)n2cnc3ccccc32)cc1	39.0	1.4	97.0	63.6*	i	2.8
O=C(COc1ccc(F)c(Cl)c1)c1ccc[nH]1	-4.8	66.5*[fluorescence artefact?]	39.6	10.9	i	45.2
Cn1c(C(=O)NCc2ccccn2)cc2c(=O)n3ccccc3nc21	52.9*	-26.3	109.3	60.6*	.	-17.6
O=C(Nc1cccnc1)c1ccccc1Oc1ccccc1	0.5	10.7	118.0	-5.3	i	1.4
SMILES	RORA act	ERa SRC1 inh	ERa SRC1 pot	SF1 activator	BAP1 inh	ERb coact inh
c1cncc(-c2nc3ccccc3o2)c1	11.5	-3.0	99.3	41.1	i	11.7
CC1=C(C(=O)Nc2cccc(C)c2C)C(c2cccc(Cl)c2)NC(=S)N1 (configuration not stated)	.	.	.	.	i	.
COC(=O)c1cc2sc(Cl)cc2n1CC(=O)Nc1ccc(OC)c(OC)c1OC	20.2	53.6*[fluorescence artefact?]	108.7	-4.2	.	24.8
O=C1NC(c2cccc(F)c2)Nc2sc3c(c21)CCCC3 (configuration not stated)	.	.	.	.	i	.
Cn1c(-c2ccc(Br)o2)nc2cc(Br)ccc21	39.3	0.8	163.1	89.2*	i	-2.9
COc1ccc(CCNC(=O)Cn2nnc(-c3cccc(OC)c3OC)n2)cc1OC	-12.3	-2.9	101.2	-2.5	i	10.2
CSc1nc(-c2ccccc2)nn1C(=O)c1ccco1	.	4.3	87.5	.	.	-7.2
CCOC(=O)c1sc(NC(=O)c2ccc(CC)s2)nc1C	71.5*	17.4	136.2	118.6*	.	21.4
Cc1ccc(-n2c(=O)c3sccc3n(CC(=O)NCc3ccco3)c2=O)cc1	1.9	-5.9	119.4	-6.2	i	-6.0

Compound activity from PubChem.
